This passage reports IC50 results from ChEMBL document CHEMBL1150647, “New diarylheptanoids from the stems of Carpinus cordata” (J Nat Prod, 2002).

The test deals with Radical scavenging activity. In words: Antioxidant activity assessed as DPPH free radical scavenging activity after 30 mins. The test is classed as functional. The procedure, abridged:
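Test samples in EtOH mixed with 100 µM ethanolic DPPH and incubated at 37 °C for 30 min. Absorbance was read at 515 nm. Percent inhibition was calculated against an ethanol-treated control. IC50 is the sample concentration that scavenges 50% of DPPH radicals.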

≈ marks a conversion by molar mass, not a printed value.

The IC50 is the midpoint of a concentration-inhibition curve. For `COC(=O)c1cc(O)c(O[C@@H]2O[C@H](CO)[C@@H](O)[C@H](O)[C@H]2O)c(O)c1`, the half-maximal inhibitory concentration (IC50) is above 100 µg/mL. For `COC(=O)c1cc(O)c(O)c(O[C@@H]2O[C@H](COC(=O)c3cc(O)c(O)c(O)c3)[C@@H](O)[C@H](O)[C@H]2O)c1`, the concentration for half-maximal inhibition (IC50) came out at 4.9 µg/mL (≈ 9.83 µM). Consider `COC(=O)c1cc(O)c(O)c(O[C@@H]2O[C@H](CO)[C@@H](O)[C@H](O)[C@H]2O)c1`, for which the half-maximal inhibitory concentration (IC50) is 4.6 µg/mL (≈ 13.3 µM). With `O=C1CCc2ccc(O)c(c2)-c2cc(ccc2O)C[C@H](O)[C@H](O)[C@H]1O` [CARPINONTRIOL B] the figure was 80.2 µg/mL (≈ 233 µM); with `O=C1C[C@@H](O)[C@@H](O)Cc2ccc(O)c(c2)-c2cc(ccc2O)C[C@H]1O` [CARPINONTRIOLS A], above 100 µg/mL; with `O=C1CC[C@H](O)Cc2ccc(O)c(c2)-c2cc(ccc2O)C[C@H]1O` [CASUARINONDIOL], above 100 µg/mL. Take `Oc1cc(O)c2c(c1)O[C@H](c1ccc(O)c(O)c1)[C@@H](O)C2` [CIANIDANOL]: the IC50 turned out to be 2.7 µg/mL (≈ 9.3 µM).

Turning to `O=C(O[C@@H]1Cc2c(O)cc(O)cc2O[C@@H]1c1cc(O)c(O)c(O)c1)c1cc(O)c(O)c(O)c1` [EPIGALOCATECHIN GALLATE], the 50% inhibitory concentration (IC50) amounted to 2.7 µg/mL (≈ 5.89 µM). On to `COC(=O)c1cc(O)c(O)c(O)c1` [GALLIC ACID METHYL ESTER], for which the IC50 came to 4.9 µg/mL (≈ 26.6 µM). With `Oc1ccc(/C=C/c2cc(O)cc(O)c2)cc1` [RESVERATROL] the figure was 16.2 µg/mL (≈ 71 µM).
